Screening results as filed in PubChem.
A selection: hits, their analogues and other compounds. The true share with any hit is near 1.3%.
HKDC1 inhibitor: HKDC1 (human) hexokinase inhibition; Q2TB90; recombinant HKDC1, G6PDH/diaphorase resazurin coupled fluorescence; inhibition, % at 20 µM; 340,000 tested, 0.16% active; AID 493160;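 active = inhibition above about 35% when tested at 20 µM, limit read from the data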
Target sequence (Q2TB90 whole entry, looked up): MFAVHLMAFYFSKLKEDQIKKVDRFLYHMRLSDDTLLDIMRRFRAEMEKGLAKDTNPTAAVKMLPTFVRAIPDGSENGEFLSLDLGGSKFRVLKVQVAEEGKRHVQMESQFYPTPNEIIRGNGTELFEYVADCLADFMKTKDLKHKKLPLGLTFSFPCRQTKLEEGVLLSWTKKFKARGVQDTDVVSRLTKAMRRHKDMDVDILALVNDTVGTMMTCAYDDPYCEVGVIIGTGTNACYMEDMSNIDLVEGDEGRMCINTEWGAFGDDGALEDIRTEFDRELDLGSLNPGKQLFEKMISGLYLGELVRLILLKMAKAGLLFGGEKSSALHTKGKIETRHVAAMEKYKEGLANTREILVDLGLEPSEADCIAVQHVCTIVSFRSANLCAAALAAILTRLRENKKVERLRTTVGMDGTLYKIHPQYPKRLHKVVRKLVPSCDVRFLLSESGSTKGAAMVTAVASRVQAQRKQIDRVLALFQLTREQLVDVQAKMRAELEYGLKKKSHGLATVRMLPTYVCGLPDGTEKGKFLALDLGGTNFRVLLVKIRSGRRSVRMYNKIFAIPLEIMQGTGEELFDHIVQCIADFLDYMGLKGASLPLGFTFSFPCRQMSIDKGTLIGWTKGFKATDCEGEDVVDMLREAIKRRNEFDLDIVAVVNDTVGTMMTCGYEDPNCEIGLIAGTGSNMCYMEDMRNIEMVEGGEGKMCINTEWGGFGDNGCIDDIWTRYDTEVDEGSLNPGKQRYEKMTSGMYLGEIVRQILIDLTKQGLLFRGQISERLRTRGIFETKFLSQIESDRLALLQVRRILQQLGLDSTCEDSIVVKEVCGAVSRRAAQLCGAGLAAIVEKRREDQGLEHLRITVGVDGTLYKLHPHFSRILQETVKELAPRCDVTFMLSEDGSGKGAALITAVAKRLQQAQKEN
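Test system: Recombinant HKDC1 (HK5) hexokinase enzyme, produced in-house | Input: HKDC1 at 5 µg/mL | Buffer or medium: Tris pH 8.0 buffer with MgCl2, Tween-20, BSA, BME | Schedule: 90 min reaction incubation at room temperature, dark | Technique: Resazurin-to-resorufin fluorescence via G6PDH and diaphorase coupling, 525/613 nm | Controls: DMSO wells with and without enzyme mix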
Diaph inh CS: diaphorase inhibition or chemical oxidation counter-screen; 190,000 tested, 0.69% active; inhibition, % at 20 µM; diaphorase resazurin-to-resorufin fluorescence, NADH, 16 min; bacterial (C. kluyveri) enzyme, not human;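 active = primary screen inhibition at 20 µM above a set limit, cut at about 50% in these data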
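Test system: bacterial diaphorase enzyme (C. kluyveri); Quantity: 0.14 U/mL diaphorase, enzyme working solution; Times: reaction incubation of 16 min at room temperature; Measured by: fluorescence of resorufin formed from resazurin, Ex 544/Em 590 nm; Benchmarks: positive control minus NADH, DMSO neutral control.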
G6PDH counter: L. mesenteroides G6PDH inhibition counter-screen. inhibition, % at 5 µM. Purified L. mesenteroides G6PDH, diaphorase/resazurin coupled fluorescence, 45 min. 200,000 tested, 0.12% active; in the data active = inhibition above about 50%
PfGluPho inh: PfG6PD (Plasmodium falciparum) enzyme inhibition; 350,000 tested, 0.78% active; PfGluPho enzyme, NADPH resazurin-diaphorase fluorescence; inhibition, % at 20 µM;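 active = inhibition reaching at least a set limit at 20 µM in the primary screen, cut at about 59% in these data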
Diaph act CS: counter-screen for diaphorase-based assays: diaphorase activators and chemical reducers | Diaphorase/resazurin coupled assay, resorufin fluorescence, 16 min; active compounds read high; 1 = vehicle wells, 0 = NADH-free wells | activation factor at 20 µM | 190,000 tested, 0.005% active | AID 1229;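 active = diaphorase activity raised at least twofold by the compound at 20 µM; inactive = activation factor below 2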
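Measured by – red resorufin fluorescence at 544/590 nm excitation/emission · Test system – Clostridium kluyveri diaphorase, purified enzyme · Incubation – reaction time 16 min, room temperature · Buffer or medium – 50 mM HEPES pH 7.4 with 4.542 mM MgCl2, 0.005% Tween 20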
Tb hexokinase: blocks Trypanosoma brucei hexokinase 1 activity | recombinant TbHK1, G6PDH-coupled NADH A340 | inhibition, % at 10 µM | 220,000 tested, 0.11% active;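 active = inhibition of 50% or more in the single-dose primary screen; inactive = inhibition below 50%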
Each line names hits and unclear results; the compound was inactive in the other large screens.

Cc1cc(C)nc(SCCN(C)C)n1	none
c1ccc2c3c([nH]c2c1)-c1[nH]ncc1CC3	Diaph inh CS 63.9
O=C(NN1CC(=O)N(c2cc(Cl)cc(Cl)c2)CC1=O)c1cccs1	none (no result: Diaph inh CS, G6PDH counter, Diaph act CS)
CC[C@]12C(=O)N(C)C[C@H]([C@@H]3C(=O)N(Cc4ccccc4)C(=O)[C@@H]31)N2C(=O)c1ccc(C(F)(F)F)cc1	none (no result: Diaph inh CS, G6PDH counter, Diaph act CS, Tb hexokinase)
O=C(NNC(=S)NC(=O)c1ccccc1[N+](=O)[O-])c1ccccc1O	Diaph inh CS 59.3
Cc1cc2c(SCC(=O)Nc3cccc(O)c3)ncnc2s1	none (no result: Diaph inh CS, G6PDH counter, Diaph act CS, Tb hexokinase)
O=C1CCCC2=C1C(c1cccs1)Nc1ccc3ncccc3c12 (stereo not given)	none
S=c1[nH]nc(-c2cc(-c3ccccc3)n[nH]2)n1/N=C/C=C/c1ccco1	none (no result: Diaph inh CS, G6PDH counter, Diaph act CS)
c1ccc(N2CCN(c3nc4ccccc4[nH]3)CC2)nc1	Diaph inh CS 67.0
COCCOC(=O)C1=C(C)NC2(O)c3ccccc3C(=O)C12O (stereo not given)	Diaph inh CS 73.7
S=C(NNC(=S)Nc1ccccc1)Nc1ccccc1	none (no result: Diaph inh CS, G6PDH counter, Diaph act CS, Tb hexokinase)
COc1cccc(CNc2ccc(N3CCC(C)CC3)cc2)c1OC	Diaph inh CS 63.3
CSc1nc(=S)c2[nH]c(=S)[nH]c2[nH]1	PfGluPho inh 87.8 (no result: Diaph inh CS, G6PDH counter, Diaph act CS)
CC1CCN(c2ccc(NC(=O)Cc3ccccc3)cc2)CC1	none
CCOC(=O)C1=C(O)/C(=C/c2ccc(OCC(=O)O)c(OCC)c2)SC1=Nc1ccc(C)cc1	Diaph inh CS 62.1
COc1ccc(NS(=O)(=O)c2cc(NC(=O)c3nc4nc(C)cc(C)n4n3)ccc2C)cc1	none
N#Cc1c(N)n(-c2ccccc2)c(=O)c2cc([N+](=O)[O-])ccc12	none
S=c1nc[nH]c2c1ncn2C1CCCC1	none (no result: Diaph inh CS, G6PDH counter, Diaph act CS)
N#Cc1cccc(N=c2ssnc2Cl)c1	PfGluPho inh 80.0
Cc1cccnc1NCc1ccc(O)c2ncccc12	Diaph inh CS 77.2
O=C(Oc1cccc2cccnc12)c1cccc([N+](=O)[O-])c1	G6PDH counter 59.2
Cc1ccsc1C1Nc2ccc3ncccc3c2C2=C1C(=O)CC(C)(C)C2 (stereo not given)	Diaph inh CS 52.7
Cc1ccc(-n2c(=S)[nH]c3sc4c(c3c2=O)CCC4)cc1	Diaph inh CS 53.1
COc1ccc(CCC(=O)OCC(=O)c2ccc(C)cc2)cc1	none
O=C1/C(=C/C=C/c2ccco2)SC(=S)N1NS(=O)(=O)c1ccccc1	Tb hexokinase 67.1 (no result: Diaph inh CS, G6PDH counter, Diaph act CS)
COc1ccc(/C(O)=C2/C(=O)C(=O)N(c3ccccn3)C2c2cccc(Cl)c2)cc1 (stereo not given)	none (no result: Diaph inh CS, G6PDH counter, Diaph act CS, Tb hexokinase)
Cc1ccccc1NC(=O)Cc1nc(COC(=O)Cc2cccc(C(F)(F)F)c2)cs1	none (no result: HKDC1 inhibitor, Diaph inh CS, G6PDH counter, Diaph act CS, Tb hexokinase)
c1ccc(-c2cc(N3CCCCCC3)n[nH]2)cc1	Diaph inh CS 59.1
Oc1cc2c(cc1O)[C@@H](c1ccccc1)CNCC2	PfGluPho inh 68.9
CCOC(=O)Cc1csc(NC(=O)NC2(C(F)(F)F)Oc3cc(Cl)c(Cl)cc3O2)n1	G6PDH counter 51.3
S=c1[nH]nc(-c2ccco2)n1/N=C/C=C/c1ccco1	Diaph inh CS 64.0
COn1c(C)c(C(C)=O)c2c3nonc3ccc21	Diaph inh CS 53.2
O=C(c1c[nH]c(C(=O)C(Cl)(Cl)Cl)c1)c1ccc(F)cc1Cl	Diaph inh CS 59.8
CNC(=O)c1cc2c(cn1)[nH]c1ccccc12	none (no result: Diaph inh CS, G6PDH counter, Diaph act CS, Tb hexokinase)
Nc1ccc(N2CCCCC2)cc1N1CCCCC1	Diaph inh CS 57.2
CC(OC(=O)CN1C(=O)C2C3C=CC(C4CC34)C2C1=O)C(=O)c1ccccc1 (stereo not given)	none (no result: Diaph inh CS, G6PDH counter, Diaph act CS)
CCOC(=O)Cc1csc(NC(=O)NC2(C(F)(F)F)Oc3ccc(Cl)cc3O2)n1 (stereo not given)	none
Cc1nc(NC(=O)CN2CCN(c3cccc(Cl)c3)CC2)sc1C(=O)N(C)C	none (no result: Diaph inh CS, G6PDH counter, Diaph act CS, Tb hexokinase)
CCN1/C(=C/c2ccc3cc(C)ccc3[n+]2CC)Sc2ccc3sccc3c21	PfGluPho inh 61.1 (no result: Diaph inh CS, G6PDH counter, Diaph act CS, Tb hexokinase)
CC(=O)C(C(C)=O)c1c(Cl)c(O)c(O)c2c(C(=O)c3ccccc3)coc12	Diaph inh CS 67.2
Cc1cccc(C)c1NC(=O)COC(=O)c1c2c(nc3ccccc13)/C(=C\c1ccc3c(c1)OCO3)CCC2	Diaph inh CS 69.8
O=C(C[n+]1ccc(CCSc2ccc(F)cc2)cc1)c1ccccc1	PfGluPho inh 70.2
